# Test system: U2OS
# Assay: Multiplex assay against U2OS
# Type: toxicity, cell-based
# Conditions: human
# Summary of the method: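 Hoechst33342, BioTracker Green Microtubule Cytoskeleton Dye, MitoTracker Red and Annexin V Alexa Fluor 680 were added to live cells at seeding, and imaging on a CQ1 microscope at 37°C and 5% CO2 followed compound addition. Gating by CellPathfinder machine learning separated cells into Hoechst high-intensity objects or normal cells, then normal cells into healthy, pyknosed or fragmented nuclei, then pyknosed cells into mitotic or apoptotic. Per cents of healthy-nucleus cells are reported for the tubulin, mitochondrial-mass and membrane-permeability phenotypes.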
# [1] = 12 h, 1 µM, compound concentration 1 uM, replicate 1
# [2] = 12 h, 1 µM, compound concentration 1 uM, replicate 2
# [3] = 12 h, 10 µM, compound concentration 10 uM, replicate 1
# [4] = 12 h, 10 µM, compound concentration 10 uM, replicate 2
# [5] = 24 h, 1 µM, compound concentration 1 uM, replicate 1
# [6] = 24 h, 1 µM, compound concentration 1 uM, replicate 2
# [7] = 24 h, 10 µM, compound concentration 10 uM, replicate 1
# [8] = 24 h, 10 µM, compound concentration 10 uM, replicate 2
# [9] = 48 h, 1 µM, compound concentration 1 uM, replicate 1
# [10] = 48 h, 1 µM, compound concentration 1 uM, replicate 2
# [11] = 48 h, 10 µM, compound concentration 10 uM, replicate 1
# [12] = 48 h, 10 µM, compound concentration 10 uM, replicate 2
smiles,measurement,setting,value
O=C(NCCNCC(O)COc1ccc(O)cc1)N1CCOCC1.O=C(NCCNCC(O)COc1ccc(O)cc1)N1CCOCC1.O=C(O)/C=C/C(=O)O (stereo unspecified) [XAMOTEROL FUMARATE],Population Apoptotic (%),[1],71%
same,Population Fragmented Nuclei (%),[1],27%
same,Population Healthy Nuclei (%),[1],66%
same,Population Hoechst High Intensity Objects (%),[1],2%
same,Population Membrane Permeable-Phenotype (%),[1],6%
same,Population Mitochondria Different-Phenotype (%),[1],1%
same,Population Mitotic Cells (%),[1],28%
same,Population Normal (%),[1],97%
same,Population Pyknosed Nuclei (%),[1],5%
same,Population Tubulin-Different-Phenotype (%),[1],2%
same,Total Cell Count,[1],265
same,Population Apoptotic (%),[2],83%
same,Population Fragmented Nuclei (%),[2],19%
same,Population Healthy Nuclei (%),[2],68%
same,Population Hoechst High Intensity Objects (%),[2],3%
same,Population Membrane Permeable-Phenotype (%),[2],13%
same,Population Mitotic Cells (%),[2],16%
same,Population Normal (%),[2],96%
same,Population Pyknosed Nuclei (%),[2],11%
same,Population Tubulin-Different-Phenotype (%),[2],5%
same,Total Cell Count,[2],110
same,Population Apoptotic (%),[3],92%
same,Population Fragmented Nuclei (%),[3],28%
same,Population Healthy Nuclei (%),[3],60%
same,Population Hoechst High Intensity Objects (%),[3],0%
same,Population Membrane Permeable-Phenotype (%),[3],6%
same,Population Mitochondria Different-Phenotype (%),[3],2%
same,Population Mitotic Cells (%),[3],7%
same,Population Normal (%),[3],99%
same,Population Pyknosed Nuclei (%),[3],11%
same,Population Tubulin-Different-Phenotype (%),[3],4%
same,Total Cell Count,[3],239
same,Population Apoptotic (%),[4],100%
same,Population Fragmented Nuclei (%),[4],15%
same,Population Healthy Nuclei (%),[4],73%
same,Population Hoechst High Intensity Objects (%),[4],4%
same,Population Membrane Permeable-Phenotype (%),[4],4%
same,Population Mitochondria Different-Phenotype (%),[4],3%
same,Population Mitotic Cells (%),[4],0%
same,Population Normal (%),[4],95%
same,Population Tubulin-Different-Phenotype (%),[4],7%
same,Total Cell Count,[4],118
same,Population Apoptotic (%),[5],85%
same,Population Fragmented Nuclei (%),[5],24%
same,Population Healthy Nuclei (%),[5],68%
same,Population Hoechst High Intensity Objects (%),[5],0%
same,Population Membrane Permeable-Phenotype (%),[5],5%
same,Population Mitochondria Different-Phenotype (%),[5],0%
same,Population Mitotic Cells (%),[5],15%
same,Population Normal (%),[5],99%
same,Population Pyknosed Nuclei (%),[5],6%
same,Population Tubulin-Different-Phenotype (%),[5],1%
same,Total Cell Count,[5],312
same,Population Apoptotic (%),[6],80%
same,Population Fragmented Nuclei (%),[6],18%
same,Population Healthy Nuclei (%),[6],69%
same,Population Hoechst High Intensity Objects (%),[6],1%
same,Population Membrane Permeable-Phenotype (%),[6],10%
same,Population Mitochondria Different-Phenotype (%),[6],4%
same,Population Mitotic Cells (%),[6],20%
same,Population Normal (%),[6],98%
same,Population Pyknosed Nuclei (%),[6],11%
same,Population Tubulin-Different-Phenotype (%),[6],5%
same,Total Cell Count,[6],129
same,Population Apoptotic (%),[7],89%
same,Population Fragmented Nuclei (%),[7],22%
same,Population Healthy Nuclei (%),[7],66%
same,Population Hoechst High Intensity Objects (%),[7],1%
same,Population Membrane Permeable-Phenotype (%),[7],6%
same,Population Mitochondria Different-Phenotype (%),[7],2%
same,Population Mitotic Cells (%),[7],10%
same,Population Normal (%),[7],98%
same,Population Pyknosed Nuclei (%),[7],10%
same,Population Tubulin-Different-Phenotype (%),[7],2%
same,Total Cell Count,[7],270
same,Population Apoptotic (%),[8],78%
same,Population Fragmented Nuclei (%),[8],16%
same,Population Healthy Nuclei (%),[8],70%
same,Population Mitotic Cells (%),[8],21%
same,Population Pyknosed Nuclei (%),[8],12%
same,Population Tubulin-Different-Phenotype (%),[8],6%
same,Total Cell Count,[8],152
same,Population Apoptotic (%),[9],90%
same,Population Fragmented Nuclei (%),[9],18%
same,Population Healthy Nuclei (%),[9],75%
same,Population Hoechst High Intensity Objects (%),[9],1%
same,Population Membrane Permeable-Phenotype (%),[9],4%
same,Population Mitochondria Different-Phenotype (%),[9],2%
same,Population Mitotic Cells (%),[9],9%
same,Population Normal (%),[9],98%
same,Population Pyknosed Nuclei (%),[9],6%
same,Population Tubulin-Different-Phenotype (%),[9],2%
same,Total Cell Count,[9],472
same,Population Apoptotic (%),[10],91%
same,Population Fragmented Nuclei (%),[10],23%
same,Population Healthy Nuclei (%),[10],62%
same,Population Hoechst High Intensity Objects (%),[10],2%
same,Population Membrane Permeable-Phenotype (%),[10],6%
same,Population Mitochondria Different-Phenotype (%),[10],3%
same,Population Mitotic Cells (%),[10],8%
same,Population Normal (%),[10],97%
same,Population Pyknosed Nuclei (%),[10],13%
same,Population Tubulin-Different-Phenotype (%),[10],4%
same,Total Cell Count,[10],171
same,Population Apoptotic (%),[11],89%
same,Population Fragmented Nuclei (%),[11],18%
same,Population Healthy Nuclei (%),[11],68%
same,Population Hoechst High Intensity Objects (%),[11],1%
same,Population Membrane Permeable-Phenotype (%),[11],2%
same,Population Mitochondria Different-Phenotype (%),[11],1%
same,Population Mitotic Cells (%),[11],10%
same,Population Normal (%),[11],98%
same,Population Pyknosed Nuclei (%),[11],12%
same,Population Tubulin-Different-Phenotype (%),[11],2%
same,Total Cell Count,[11],392
same,Population Apoptotic (%),[12],94%
same,Population Fragmented Nuclei (%),[12],17%
same,Population Healthy Nuclei (%),[12],73%
same,Population Hoechst High Intensity Objects (%),[12],2%
same,Population Membrane Permeable-Phenotype (%),[12],4%
same,Population Mitochondria Different-Phenotype (%),[12],4%
same,Population Mitotic Cells (%),[12],5%
same,Population Normal (%),[12],97%
same,Population Pyknosed Nuclei (%),[12],9%
same,Population Tubulin-Different-Phenotype (%),[12],6%
same,Total Cell Count,[12],206
